Reference: ChEMBL document CHEMBL1159001, “Isolation, purification, and cytotoxicity of 5-methoxypodophyllotoxin, a lignan from a root culture of Linum flavum” (1992)
Values after ≈ are worked out from the molar mass of the structure shown.

Assays:
[1] = Cytotoxicity against mouse EAT cells after 4 days by trypan blue assay; format: functional; conditions: 96 h, read-out: ED50 (the source's name)
How it was run: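 Murine Ehrlich ascites tumor cells grown in suspension in RPMI 1640 with 10% fetal calf serum, streptomycin and penicillin G (doubling time 12–14 h). Exponential-phase cells, viability >95% by trypan blue. Lignans came from 0.5 or 5 mM 96% EtOH stocks, in 24 twofold dilutions. 2000 viable cells/well, incubated 4 days at 37°, 5% CO2. Sedimented pellet diameters were compared visually with untreated wells, and ED50 derived as 50% growth inhibition.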

[2] = tested on: HeLa; assay: Cytotoxicity against human HeLa cells after 4 days by trypan blue assay; format: functional; conditions: 96 h, read-out: ED50 (the source's name)
How it was run: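 HeLa cells cultured in Joklik's MEM with 10% fetal calf serum, streptomycin and penicillin G (doubling time ca. 24 h). Exponentially growing cells with >95% trypan-blue viability. Lignans were taken from 0.5 or 5 mM stocks in 96% EtOH, and 24 twofold dilutions were made in medium. 2000 cells/well, 4 days at 37°, 5% CO2. Growth was scored visually by pellet diameter against untreated controls, and ED50 (50% growth inhibition) calculated.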

COc1cc([C@@H]2c3cc4c(cc3[C@H](O[C@@H]3O[C@H](CO)[C@@H](O)[C@H](O)[C@H]3O)[C@H]3COC(=O)[C@H]23)OCO4)cc(OC)c1OC
EC50 [1]: 30 µg/mL (≈ 52 µM) | EC50 [2]: 21.8 µg/mL (≈ 37.8 µM)

COc1cc([C@@H]2c3cc4c(cc3[C@@H](O[C@@H]3O[C@@H]5CO[C@@H](C)O[C@H]5[C@H](O)[C@H]3O)[C@H]3COC(=O)[C@H]23)OCO4)cc(OC)c1O [ETOPOSIDE]
EC50 [1]: 1.1 µg/mL (≈ 1.87 µM) | EC50 [2]: 7.9 µg/mL (≈ 13.4 µM)

COc1cc([C@@H]2c3cc4c(c(OC)c3[C@H](O)[C@H]3COC(=O)[C@H]23)OCO4)cc(OC)c1OC
EC50 [1]: 32 µg/mL (≈ 72 µM) | EC50 [2]: 22 µg/mL (≈ 49.5 µM)

COc1cc([C@@H]2c3cc4c(cc3[C@@H](O[C@@H]3O[C@@H]5CO[C@@H](c6cccs6)O[C@H]5[C@H](O)[C@H]3O)[C@H]3COC(=O)[C@H]23)OCO4)cc(OC)c1O [TENIPOSIDE]
EC50 [1]: 0.06 µg/mL (≈ 0.0914 µM) | EC50 [2]: 0.3 µg/mL (≈ 0.457 µM)

COc1cc([C@@H]2c3cc4c(cc3[C@H](O)[C@H]3COC(=O)[C@H]23)OCO4)cc(OC)c1OC [PODOFILOX]
EC50 [1]: 42.8 µg/mL (≈ 103 µM) | EC50 [2]: 20.5 µg/mL (≈ 49.5 µM)
